“Also recorded” adds a separate entry of the source. Each block holds one compound with its values, some of them ahead of it.
Experiments:
[1] = system: rat ORs; settings: cited from earlier work
[2] = system: rat OR-I7; settings: cited from earlier work; for Function at rodent OR-I7 (agonist or antagonist), in words: rat OR-I7, earlier study; for IC50: read-out: IC50 (antagonist, estimated)
[3] = target: T1, mouse OR-I7 (Mus musculus, UniProt Q9QWU6); experiment: Hana3A GloSensor cAMP assay, inhibition of response to co-applied 5 µM octanal; format: cell-based; settings: for Relative antagonist potency within the series, in words: side-by-side comparison, Figs. 3 and 4
T1 sequence (Q9QWU6 1-327): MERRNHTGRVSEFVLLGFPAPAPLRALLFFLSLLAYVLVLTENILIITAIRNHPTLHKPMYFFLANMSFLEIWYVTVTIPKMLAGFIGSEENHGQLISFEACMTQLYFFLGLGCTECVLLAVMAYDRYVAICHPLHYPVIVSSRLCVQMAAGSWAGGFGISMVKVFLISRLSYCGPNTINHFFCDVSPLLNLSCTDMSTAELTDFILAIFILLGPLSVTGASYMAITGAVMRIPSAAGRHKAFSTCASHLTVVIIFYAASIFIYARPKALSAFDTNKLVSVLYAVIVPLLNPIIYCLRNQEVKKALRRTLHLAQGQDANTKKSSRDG

[4] = target: T1, mouse OR-I7; experiment: Hana3A GloSensor cAMP assay, compounds applied alone; format: cell-based; settings: compound applied alone to Hana3A cells expressing mouse OR-I7
Summary of the method: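 Hana3A cells were co-transfected with Rho-tagged mouse OR-I7 (80 ng/well), RTP1S, M3-R and pGloSensor-22F (10 ng/well each). At 18–24 h they were loaded with 2% GloSensor reagent for 2 h. Test compound was applied alone over a concentration range, and luminescence was read every 90 s for 24 min. Signal at 3–7.5 min was summed, baselined and normalized to octanal. Six replicates per plate, mean ± SEM.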

Compound: CCCCCCCC=O [Compound 1, octanal]
Number of rat ORs activated [1]: 33–55
Function at rodent OR-I7 (agonist or antagonist), in words [2]: agonists

Increase in antagonist potency relative to pentanal ([3]; from estimated IC50s, 5 µM octanal, Fig. 3): 5 fold
Compound: CCC(C)CC=O (stereo not shown) [Compound 5]

Activation of mouse OR-I7 (agonist activity), in words [4]: not a mouse OR-I7 agonist
Response to octanal with co-applied compound (antagonism), in words ([3]; increasing concentrations co-applied with constant 5 µM octanal): reduced in a dose-dependent manner
Compound: O=CCC1CCCCC1 [Compound 2, cyclohexylethanal]
Function at rodent OR-I7 (agonist or antagonist), in words [2]: antagonists
IC50 ([2]; rat OR-I7): 37 µM

Compound: CCCCCCC=O [heptanal]
Function at rodent OR-I7 (agonist or antagonist), in words [2]: regained their ability to function as agonists

Compound: CC(C)=CCC[C@@H](C)CC=O (racemic) [citronellal]
Agonist activity at rat OR-I7 compared with octanal, in words ([2]; rat OR-I7): almost as good a rat OR-I7 agonist as octanal

Relative antagonist potency within the series, in words ([3]; 5 µM octanal): unfavorable
Compound: CCC1(CC=O)CCCCC1 [Compound 11]

Relative antagonist potency within the series, in words ([3]; 5 µM octanal): unfavorable
Compound: CC1(CC=O)CCCCC1 [Compound 10]

Compound: CCCCC=O [Compound 3, Pentanal]
Function at rodent OR-I7 (agonist or antagonist), in words [2]: weak rat OR-I7 antagonist; also recorded: antagonists
IC50 ([2]; rat OR-I7): 460 µM

Relative antagonist potency within the series, in words ([3]; 5 µM octanal): progressively decreased potency
Compound: CCC(CC)(CC)CC=O [Compound 8]

Antagonist potency weaker than compound 9 ([3]; from estimated IC50s, 5 µM octanal, Fig. 4): 3 fold
Compound: O=CCC12CC3CC(CC(C3)C1)C2 [Compound 12]

Compound: CCC1CCC(CC=O)CC1 (stereo not shown) [Compound 4, (4-ethylcyclohexyl)ethanal]
Function at rodent OR-I7 (agonist or antagonist), in words [2]: agonists

Source: publication PMC6067823 (Organic & biomolecular chemistry, 2018)
